Assay results: ChEMBL document CHEMBL1138199, “Identification of compounds with anti-West Nile Virus activity” (J Med Chem, 2006)

Experiments:
[1] = tested on: BHK-21; assay: Cytotoxicity against BHK21 cell line by MTT assay; format: functional; conditions: Mesocricetus auratus
Outline: (§1)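 MTT cytotoxicity assay run in BHK-21 and Vero cells on compounds giving >50% Rluc inhibition in the primary screens; CC50 reported in µM.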

[2] = tested on: West Nile virus; assay: Inhibition of West Nile viral Rluc-Neo-Rep in BHK21 cell line; format: functional, organism-based; conditions: BHK-21
Outline: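 BHK-21 cell line stably carrying Rluc-Neo-Rep replicon; inhibition read as suppression of Renilla luciferase signal. Initial screen at 30 µM, 1% DMSO final; EC50 (µM) then determined.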

[3] = Therapeutic index (CC50/EC50) in BHK21 cells; format: cell-based, BHK-21; conditions: hamster, read-out: Ratio CC50/EC50
Outline: (§2)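 TI computed as CC50/EC50, using MTT CC50 and replicon EC50 in BHK-21 cells, or MTT CC50 and Rluc-FL-WNV EC50 in Vero cells.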

[4] = Therapeutic index (CC50/EC50) in Vero cells; format: cell-based; conditions: monkey, read-out: Ratio CC50/EC50; outline: as §2
[5] = tested on: West Nile virus; assay: Inhibition of Rluc-FL-WNV replicon in Vero cells; format: functional, organism-based
Outline: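 Vero cells infected with full-length WNV carrying Renilla luciferase reporter (Rluc-FL-WNV), covering entry, replication and assembly; inhibition read as suppression of luciferase signal. Compounds first screened at 30 µM in 1% DMSO final, then EC50 (µM) determined.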

[6] = tested on: Vero; assay: Cytotoxicity against Vero cells by MTT assay; format: functional; conditions: Chlorocebus sabaeus; outline: as §1
[7] = tested on: BHK-21; assay: Inhibition of West Nile virus VLP replicon in BHK21 cell line; format: functional, cell-based; conditions: Mesocricetus auratus
Outline: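 Naive BHK-21 cells infected with virus-like particles, made by expressing WNV structural proteins in cells carrying the Rluc-Neo-Rep replicon, which package replicon RNA. This captures entry and replication but not assembly. Inhibition is read as suppression of Renilla luciferase signal. Compounds were given in 1% DMSO final, and EC50 is in µM.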

Row | SMILES | CC50 [1] [µM] | EC50 [2] [µM] | selectivity ratio [3] | selectivity ratio [4] | EC50 [5] [µM] | CC50 [6] [µM] | EC50 [7] [µM]
1 | CC(C)(C)C(=O)N1N=C(C(C)(C)C)CC1c1ccc(Cl)cc1 (stereo not given) | 60 | 27 | 2.2 |  |  |  | 
2 | O=C(Cc1ccc(Cl)cc1)N1N=C(c2ccco2)CC1c1ccc(Br)cc1 (stereo not given) | > 300 | 20 | > 15 |  |  |  | 
3 | CC(C)(C)C1=NN(C(=O)c2ccccc2)C(c2ccc(Cl)cc2)C1 (stereo not given) | 65 | 57 | 1.1 |  |  |  | 
4 | CN1CCN(C(=O)c2cccc3c(NC4CCN(Cc5ccccc5)CC4)c4ccccc4nc23)CC1 | 300 | 15 | 20 | 3.6 | 22 | 80 | 20
5 | CN1CCN(C(=O)c2ccc3nc4ccccc4c(NC4CCN(Cc5ccccc5)CC4)c3c2)CC1 | 100 | 28 | 3.6 | 3.2 | 25 | 80 | 25
6 | CN1CCN(C(=O)c2ccc3c(NCCc4c[nH]c5ccccc45)c4ccccc4nc3c2)CC1 | 150 | 13.7 | 11 | < 1.5 | > 30 | 45 | 10
7 | CCN(CC)C(=O)c1ccc2c(NCCc3c[nH]c4ccccc34)c3ccccc3nc2c1 | 125 | 7 | 18 | 1.8 | 25 | 45 | 7
8 | O=C(c1ccccc1)N1N=C(c2ccccc2)CC1c1ccc(Cl)cc1 (stereo not given) | 250 | 20 | 12.5 |  |  |  | 
9 | O=C(Cc1ccc(Cl)cc1)N1N=C(c2cccs2)CC1c1ccc(Cl)cc1 (stereo not given) | > 300 | 19 | > 16 |  |  |  | 
10 | CCN(CC)C(=O)c1ccc2nc3ccccc3c(NC3CCN(Cc4ccccc4)CC3)c2c1 | 120 | 22 | 5.4 | 2.5 | 20 | 50 | 22
11 | CCN(CC)C(=O)c1ccc2nc3ccccc3c(NCCc3c[nH]c4ccccc34)c2c1 | 110 | 25 | 4.4 | 5 | 15 | 75 | 20
12 | CN1CCN(Cc2ccc3c(c2)Oc2ccccc2C3)CC1 | 200 | > 30 | < 6.7 | < 3 | > 30 | 90 | 28
13 | CN1CCN(C(=O)c2ccc3c(NC4CCN(Cc5ccccc5)CC4)c4ccccc4nc3c2)CC1 | 150 | 15.5 | 9.7 | 2.7 | 30 | 80 | 8
14 | O=C(c1ccccc1)N1N=C(c2cccs2)CC1c1ccc([N+](=O)[O-])cc1 (stereo not given) | > 300 | 200 | > 1.5 |  |  |  | 
15 | CC(C)(C)C(=O)N1N=C(c2cccs2)CC1c1ccc(Cl)cc1 (stereo not given) | 90 | 60 | 1.5 |  |  |  | 
16 | O=C(c1ccccc1)N1N=C(c2cccs2)CC1c1ccc(F)cc1 (stereo not given) | 100 | 59 | 1.7 |  |  |  | 
17 | CCN(CC)C(=O)c1cccc2c(NCCc3c[nH]c4ccccc34)c3ccccc3nc12 | 150 | 9.2 | 16 | 2.5 | 20 | 50 | 9

Row | SMILES | CC50 [1] [µM] | EC50 [2] [µM] | selectivity ratio [3] | selectivity ratio [4] | EC50 [5] [µM] | CC50 [6] [µM] | EC50 [7] [µM]
18 | COc1ccc(C2CC(c3cccs3)=NN2C(=O)Cc2ccc(Cl)cc2)cc1 (stereo not given) | > 300 | 30 | > 10 |  |  |  | 
19 | O=C(c1cccc2c(NCCc3c[nH]c4ccccc34)c3ccccc3nc12)N1CCOCC1 | 250 | 20 | 13 | < 2 | > 30 | 60 | 23
20 | CN1CCN(C(=O)c2ccc3nc4ccccc4c(NCCc4c[nH]c5ccccc45)c3c2)CC1 | 170 | 28 | 6.1 | 2.6 | 25 | 65 | 27
21 | CN1CCN(C(=O)c2ccc3nc4ccccc4c(Oc4ccccc4)c3c2)CC1 | 100 | 21 | 4.7 | 4 | 20 | 80 | 20
22 | CCN(CC)C(=O)c1ccc2c(NC3CCN(Cc4ccccc4)CC3)c3ccccc3nc2c1 | 150 | 12.5 | 12 | 2.7 | 20 | 55 | 6
23 | O=C(c1ccc([N+](=O)[O-])cc1)N1N=C(c2cccs2)CC1c1ccc(Cl)cc1 (stereo not given) | > 300 | 225 | > 1.3 |  |  |  | 
24 | O=C(Cc1ccccc1)N1N=C(c2cccs2)CC1c1ccc(Cl)cc1 (stereo not given) | 65 | 20 | 3.3 |  |  |  | 
25 | O=C(c1ccccc1)N1N=C(c2cccs2)CC1c1ccc(Br)cc1 (stereo not given) | > 300 | 25 | > 12 |  | > 30 |  | 
26 | COc1ccc(C2CC(c3cccs3)=NN2C(=O)c2ccccc2)cc1 (stereo not given) | > 300 | 63 | > 4.8 |  | > 30 |  | 
27 | CCN(CC)C(=O)c1cccc2c(NC3CCN(Cc4ccccc4)CC3)c3ccccc3nc12 | 350 | 8 | 44 | 3.4 | 22 | 75 | 20
28 | CN1CCN(C(=O)c2cccc3c(NCCc4c[nH]c5ccccc45)c4ccccc4nc23)CC1 | 150 | 10.5 | 14 | 2.8 | 18 | 50 | 17
29 | O=C(Cc1ccc(Cl)cc1)N1N=C(c2cccs2)CC1c1ccc(Br)cc1 (stereo not given) | > 300 | 19 | > 16 |  |  |  | 
30 | O=C(c1ccccc1)N1N=C(c2ccc(Br)s2)CC1c1ccc(Cl)cc1 (stereo not given) | > 300 | 17 | > 18 |  |  |  | 
31 | CN1CCN(C(=O)c2ccc3c(Oc4ccccc4)c4ccccc4nc3c2)CC1 | 100 | 28 | 3.6 | 1.4 | 28 | 40 | 18
32 | CN1CCN(C(=O)c2cccc3c(Oc4ccccc4)c4ccccc4nc23)CC1 | 150 | 20 | 7.5 | 2.5 | 20 | 50 | 20
33 | O=C(c1cccc2c(Oc3ccccc3)c3ccccc3nc12)N1CCOCC1 | 155 | > 30 | < 5.1 | 2 | 22 | 45 | > 30
34 | O=C(c1cccc2c(NC3CCN(Cc4ccccc4)CC3)c3ccccc3nc12)N1CCOCC1 | 300 | 20 | 15 | < 3 | > 30 | 90 | 20
